Assay results published in ChEMBL document CHEMBL5329149, “Identification of macrocyclic peptides which activate bacterial cylindrical proteases” (RSC Med Chem, 2023).
pEC50: −log10 of the molar value. Each block holds one compound with its values, some of them ahead of it. Activity calls are given as the source filed them. The calls are words filed in the database; no cut-off is given here. Starred links: 1 amine or outer side, 2 acyl side, 3 side chain; linkers in the order of their positions; H or OH if unused. Positions of bridges follow the written chain, without caps; N, C: chain ends. Non-standard residues stand in square brackets, D forms with d. Residues, ends and D or L forms follow the SMILES beside them. *: point of attachment. Phe(3,5-F2) = N[C@@H](Cc1cc(F)cc(F)c1)C(=O)O; X1 = CN(CC(=O)O)c1nc(CC[*:1])cc(CC[*:2])n1; CH2COCH2 = O=C(C[*:1])C[*:2]; Cam = NC(=O)C*

What was measured:
[1] = target: T1, ATP-dependent Clp protease proteolytic subunit (Staphylococcus aureus (strain NCTC 8325)) (UniProt Q2G036); assay: Activation of Staphylococcus aureus ClpP assessed as beta-casein digestion using beta-casein/FITC casein as substrate at 200 uM incubated for 24 hrs; conditions: filed as activator
T1 sequence (whole entry): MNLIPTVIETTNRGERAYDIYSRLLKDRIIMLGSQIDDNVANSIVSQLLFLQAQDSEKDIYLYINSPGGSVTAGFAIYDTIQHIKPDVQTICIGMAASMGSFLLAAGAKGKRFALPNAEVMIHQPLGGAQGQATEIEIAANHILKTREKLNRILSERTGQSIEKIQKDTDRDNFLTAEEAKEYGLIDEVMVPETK
Procedure, shortened: (§1)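 Purified ClpP (1.0 µM, final) was incubated with bovine beta-casein (5.0 µM or 3 µM) and ligand at 37 °C, in 100 mM Tris-HCl pH 7.6 with 100 mM KCl or 100 mM HEPES pH 7 with 150 mM NaCl. Timed aliquots were quenched in SDS loading buffer at 90 °C for 5 min, run on SDS-PAGE, stained with Coomassie and quantified by densitometry. ≥3 independent experiments.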

[2] = target: T1, ATP-dependent Clp protease proteolytic subunit (Staphylococcus aureus (strain NCTC 8325)); assay: Induction of tetra-decameric form of Staphylococcus aureus ClpP stabilization in Tris-HCl
Procedure, shortened: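 S. aureus ClpP (1 mg/mL) incubated overnight at 32 °C with or without ligands (200 µM, DMSO as blank) in destabilizing buffer (100 mM Tris-HCl pH 7.6, 100 mM KCl). Oligomeric state then analysed by gel filtration on a pre-equilibrated Superdex 200 Increase 10/300 column, tetradecamer versus heptamer.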

[3] = target: T1, ATP-dependent Clp protease proteolytic subunit (Staphylococcus aureus (strain NCTC 8325)); assay: Activation of Staphylococcus aureus ClpP assessed as FtsZ digestion at 200 uM incubated for 24 hrs by densitometric analysis; conditions: filed as activator
Procedure, shortened: (§2)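 Strep-tagged S. aureus ClpP (1.0 µM, expressed in ClpP-deficient E. coli SG1146a) digesting S. aureus FtsZ (4.0 µM, final) with ligand at 37 °C, under the same conditions as the beta-casein assay. Timed aliquots were quenched with SDS loading buffer and heated, then resolved by SDS-PAGE, Coomassie-stained and quantified by densitometry. ≥3 independent experiments.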

[4] = target: ATP-dependent Clp protease proteolytic subunit (Escherichia coli (strain K12)) (UniProt P0A6G7); assay: Activation of Escherichia coli ClpP assessed as increase in fluorescence intensity using beta-casein/FITC casein as substrate at 200 uM incubated for 24 hrs
Chain of ATP-dependent Clp protease proteolytic subunit (Escherichia coli (strain K12)) (P0A6G7 whole entry): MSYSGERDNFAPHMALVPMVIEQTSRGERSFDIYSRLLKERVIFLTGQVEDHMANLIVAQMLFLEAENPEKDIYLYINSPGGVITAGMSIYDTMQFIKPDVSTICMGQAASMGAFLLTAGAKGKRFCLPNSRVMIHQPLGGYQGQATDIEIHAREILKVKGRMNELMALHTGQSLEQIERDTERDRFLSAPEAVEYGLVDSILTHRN
Procedure, shortened: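 E. coli ClpP (0.5 µM, His-tagged, expressed in E. coli C41(DE3)) with FITC-casein (1.8 µM) plus bovine beta-casein (4.8 µM), final concentrations. Ligands at 200 µM in 100 mM Tris-HCl pH 7.6, 100 mM KCl, 24 h at 37 °C. Fluorescence read at ex 483/em 530 nm, mean of DMSO wells subtracted. Run in parallel without ClpP to exclude false positives. Duplicates, ≥2 independent experiments, mean ± SD.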

[5] = target: ATP-dependent Clp protease proteolytic subunit (Escherichia coli (strain K12)) (UniProt P0A6G7); assay: Activation of Escherichia coli ClpP assessed as beta-casein digestion using beta-casein/FITC casein as substrate at 200 uM incubated for 24 hrs by SDS-PAGE analysis; conditions: filed as activator; procedure, shortened: as §1
[6] = target: T1, ATP-dependent Clp protease proteolytic subunit (Staphylococcus aureus (strain NCTC 8325)); assay: Activation of Staphylococcus aureus ClpP assessed as beta-casein digestion using beta-casein/FITC casein as substrate at 10 uM incubated for 24 hrs; conditions: filed as activator; procedure, shortened: as §1
[7] = target: T1, ATP-dependent Clp protease proteolytic subunit (Staphylococcus aureus (strain NCTC 8325)); assay: Activation of Staphylococcus aureus ClpP assessed as FtsZ digestion at 10 uM incubated for 24 hrs by densitometric analysis; conditions: filed as activator; procedure, shortened: as §2
[8] = target: T2, ATP-dependent Clp protease proteolytic subunit (Staphylococcus aureus (strain NCTC 8325), UniProt Q2G036); assay: Activation of Staphylococcus aureus ClpP assessed as beta-casein digestion using beta-casein/FITC casein as substrate incubated for 24 hrs
T2 sequence (Q2G036 whole entry): T1 sequence (whole entry)

SMILES: CCCC/C=C/C(=O)N[C@@H](Cc1cc(F)cc(F)c1)C(=O)OC
Activity [1]: Active | Activity [2]: Active | Activity [3]: Active

SMILES: CC[C@H](C)[C@@H]1NC(=O)CNC(=O)[C@@H](NC(C)=O)CSCC(=O)CSC[C@@H](C(N)=O)NC(=O)CNC(=O)[C@H](Cc2ccccc2)NC(=O)CNC1=O
Activity [5]: Active | Activity [1]: Active | Activity [3]: Active

SMILES: C[C@@H]1C[C@H]2C(=O)OC[C@H](NC(=O)[C@H](Cc3cc(F)cc(F)c3)NC(=O)CCC3CCCCC3)C(=O)N3CCC[C@H]3C(=O)N3CCCC[C@H]3C(=O)N[C@@H](C)C(=O)N2C1
Activity [6]: Active | Activity [2]: Active | Activity [7]: Active

SMILES: CC[C@H](C)[C@H](NC(=O)[C@H](CSCC(N)=O)NC(C)=O)C(=O)NCC(=O)N[C@@H](Cc1ccccc1)C(=O)NCC(=O)N[C@@H](C)C(=O)N[C@@H](CSCC(N)=O)C(N)=O (Ac-C(Cam)IGFGAC(Cam)-NH2)
Activity [4]: inactive

SMILES: CC[C@H](C)[C@H](NC(=O)[C@H](CSCC(N)=O)NC(C)=O)C(=O)NCC(=O)N[C@@H](Cc1ccccc1)C(=O)NCC(=O)N[C@@H](C)C(=O)N[C@H](C(=O)N[C@@H](CSCC(N)=O)C(N)=O)[C@@H](C)O (Ac-C(Cam)IGFGATC(Cam)-NH2)
Activity [4]: inactive

SMILES: CC[C@H](C)[C@@H]1NC(=O)CNC(=O)[C@@H](NC(C)=O)CSCC(=O)CSC[C@@H](C(N)=O)NC(=O)CNC(=O)[C@H](Cc2cc(F)cc(F)c2)NC(=O)CNC1=O (Ac-CGIG[Phe(3,5-F2)]GC-NH2; linker 1-7 via CH2COCH2)
Activity ([4]; filed as activator): Active | Activity [5]: Active | Activity [1]: Active | pEC50 [8]: 4.39 | Activity [3]: Active

SMILES: CC[C@H](C)[C@@H]1NC(=O)CNC(=O)[C@@H](NC(C)=O)CSCCc2cc(nc(N(C)CC(=O)O)n2)CCSC[C@@H](C(N)=O)NC(=O)CNC(=O)[C@H](Cc2cc(F)cc(F)c2)NC(=O)CNC1=O (Ac-CGIG[Phe(3,5-F2)]GC-NH2; linker 1-7 via X1)
Activity [4]: inactive

Other lines, results leading:

Activity [4]: inactive
SMILES: CC[C@H](C)[C@@H]1NC(=O)CNC(=O)[C@@H](NC(C)=O)CSCC(=O)CSC[C@@H](C(N)=O)NC(=O)CNC(=O)[C@@H](Cc2ccccc2)NC(=O)CNC1=O

Activity [4]: inactive
SMILES: CC[C@H](C)[C@@H]1NC(=O)CNC(=O)[C@H](NC(C)=O)CSCC(=O)CSC[C@@H](C(N)=O)NC(=O)CNC(=O)[C@H](C)NC(=O)CNC1=O

Activity [4]: inactive
SMILES: CC[C@H](C)[C@H](NC(=O)CNC(=O)[C@H](CSCC(N)=O)NC(C)=O)C(=O)NCC(=O)N[C@@H](Cc1ccccc1)C(=O)NCC(=O)N[C@@H](C)C(=O)N[C@@H](CSCC(N)=O)C(N)=O (Ac-C(Cam)GIGFGAC(Cam)-NH2)

Activity [4]: inactive
SMILES: CC[C@H](C)[C@H](NC(=O)CNC(=O)[C@H](CSCC(N)=O)NC(C)=O)C(=O)NCC(=O)N[C@@H](Cc1ccccc1)C(=O)NCC(=O)N[C@@H](C)C(=O)N[C@H](C(=O)N[C@@H](CSCC(N)=O)C(N)=O)[C@@H](C)O (Ac-C(Cam)GIGFGATC(Cam)-NH2)

Activity [4]: inactive
SMILES: CC[C@H](C)[C@H](NC(=O)CNC(=O)[C@H](CSCC(N)=O)NC(C)=O)C(=O)NCC(=O)N[C@@H](Cc1ccccc1)C(=O)NCC(=O)N[C@@H](CSCC(N)=O)C(N)=O (Ac-C(Cam)GIGFGC(Cam)-NH2)

Activity [4]: inactive
SMILES: CC[C@H](C)[C@H](NC(=O)CNC(=O)[C@H](CSCC(N)=O)NC(C)=O)C(=O)NCC(=O)N[C@@H](Cc1cc(F)cc(F)c1)C(=O)NCC(=O)N[C@@H](CSCC(N)=O)C(N)=O (Ac-C(Cam)GIG[Phe(3,5-F2)]GC(Cam)-NH2)

Activity [4]: inactive
SMILES: CC[C@H](C)[C@H](NC(=O)[C@H](CSCC(N)=O)NC(C)=O)C(=O)NCC(=O)N[C@@H](Cc1ccccc1)C(=O)NCC(=O)N[C@@H](CSCC(N)=O)C(N)=O (Ac-C(Cam)IGFGC(Cam)-NH2)
